# Assay outcomes as filed in PubChem BioAssay.
# H69AR inhibit: growth inhibitors of human H69AR lung tumor cells | AID 598 | viability, % at 10 µM | 85,000 compounds, 6% hits | H69AR lung tumor viability, ATP luminescence, 72 h; stronger effect = lower value;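 active means viability at or below 40%; inactive means viability above 40%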;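 further: multidrug resistant small cell line overexpressing MRP-1 efflux transporter; 100% = mean luminescence of untreated control wells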
# HUVEC inhibit: inhibitors of human endothelial cell proliferation; HUVEC proliferation, CellTiter-Glo luminescence, 72 h; stronger effect = lower value; viability, % at 10 µM (by protocol); 86,000 compounds, 1.1% hits;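 active means viability at or below 30%; inactive means viability above 30%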;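 further: 100% = median luminescence of DMSO-only cell control wells on each plate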
# Jurkat tox 60K: cytotoxic compounds reducing Jurkat cell viability; Jurkat E6.1 viability, ATP luminescence, 48 h; inhibition, % at 4 µM; 56,000 compounds, 1.2% hits;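 active means inhibition above the mean inhibition of all tested compounds plus 3 SD, cut at about 28% in these data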
# Fibroblast inh: blocks proliferation of human lung fibroblasts; LL 47 human lung fibroblast viability, ATP luminescence; stronger effect = lower value; viability, % at 10 µM; 85,000 compounds, 1.1% hits;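 active means viability at or below 50% in the single dose screen; inactive means viability above 50%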;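 further: compound exposure lasted 72 h before the ATP readout; 100% = median luminescence of untreated cell-only wells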
#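 Material: Human LL 47 lung fibroblast cells | Input: 1,150 cells/well | Buffer or medium: IMEM plus 15% FBS | Compound dosing: 0.1% DMSO in all compound wells | Times: Overnight cell rest, 72 h compound treatment at 37 °C | Signal: CellTiter-Glo luminescence measuring cellular ATP | Measure: % viability versus median cells-only luminescence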
# E coli WT exp: blocks growth of wild type E. coli BW25113 | OD600 absorbance | growth inhibition, % at 100 µM | 98,000 compounds, 0.15% hits | AID 710;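 active means growth inhibition above about 50% at one test dose, limit read from the data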;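 further: growth measured after 20 h incubation at 37 °C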
# Ecoli tolC: E. coli tolC mutant growth inhibition; 65,000 compounds, 2.2% hits; growth inhibition, % at 10 µM (by protocol); E. coli BW25113 tolC mutant growth, OD615; AID 573;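 active means growth inhibition at or above a cutoff equal to the mean over every tested compound plus 3 SD, cut at about 60% in these data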;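 further: growth measured after 20 h incubation at 37 °C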
#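 System: E. coli ΔtolC::kan strain BW25113; Buffer or medium: LB broth supplemented with 50 µg/mL kanamycin; Compound: 10 µM final, single dose; Incubation: bacterial growth with compound for 20 h at 37 °C; Signal: A615 absorbance measurement; Evaluation: growth inhibition in percent.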
# * = called active by the depositor; x = not tested or not shown. Compounds with a hit are over-represented: about 6.4% of the library has one in this group of screens.
SMILES,H69AR inhibit,HUVEC inhibit,Jurkat tox 60K,Fibroblast inh,E coli WT exp,Ecoli tolC
COc1ccc(CNc2nc(-c3cccnc3)nn2C(=O)c2cccs2)cc1,x,x,-5.0,x,-24.0,47.8
CC(=O)N1CCC(=O)N(C(C)C)c2ccccc21,103.7,89.3,2.0,108.3,-3.0,-13.5
CCOC(=O)c1sc(=S)n(-c2cccc(C(F)(F)F)c2)c1SC,x,x,x,x,-7.0,x
COc1ccc(Cn2c(=O)oc3ccc(C)cc32)cc1OC,78.4,90.8,39.6*,100.4,7.0,15.7
COc1ccc(CNc2nc3c(c(=O)n(Cc4ccc(F)cc4)c(=O)n3C)n2C)cc1,77.0,94.8,0.3,98.3,10.0,71.0*
CCCN1CCN(c2ncnc3c2nnn3Cc2ccccc2)CC1,96.7,69.5,62.6*,77.3,8.0,12.1
CCOC(=O)Cc1cc(=O)n2[nH]c(C)c(-c3ccc(OC)cc3)c2n1,76.1,89.3,0.0,99.7,-1.0,13.6
CNc1nc(C)c(C(=O)OCc2ccccc2)s1,54.7,83.9,66.5*,102.1,3.0,2.1
Cc1[nH][nH]c(=O)c1C(c1ccc(-c2ccc(Cl)c(Cl)c2)o1)c1c(C)[nH][nH]c1=O,29.5*,37.8,x,68.8,11.0,x
O=C(CSc1nnc2sc3ccccc3n12)c1ccco1,96.9,91.3,1.1,102.5,7.0,-1.0
Cc1ccc(N2C(=O)C3ON(c4ccccc4)C(c4ccncc4)C3C2=O)c(C)c1 (configuration not stated),99.9,102.7,x,108.1,2.0,11.6
Cc1ccc(N2CCN(C(=O)c3ccccc3NC(=O)C3CC=CCC3C(=O)O)CC2)cc1 (configuration not stated),x,x,x,x,1.0,x
COc1ccc(OC)c(NS(=O)(=O)c2ccc(NC(C)=O)cc2)c1,34.0*,90.9,x,92.8,7.0,x
CCn1c(SCC(=O)Nc2ccc(S(N)(=O)=O)cc2)nnc1-c1cccc(OC)c1,95.8,80.3,2.9,94.7,-5.0,-12.9
Cc1cc(C)nc(N2CCN(c3nnnn3-c3ccccc3)CC2)n1,89.7,93.8,-1.3,95.3,-5.0,-20.0
Cc1sc2nc(NCCO)[nH]c(=O)c2c1C,98.5,94.0,-1.2,101.0,4.0,-15.1
CCOc1cc(/C=C\c2[nH]c(=O)[nH]c(=O)c2[N+](=O)[O-])ccc1OC(C)CC (configuration not stated),97.5,15.3*,x,91.6,-12.0,x
CC1CN(S(=O)(=O)c2ccccc2)CC(C)O1 (configuration not stated),99.5,93.8,-6.1,101.7,1.0,-5.9
Cc1ccccc1OCc1nc(-c2ccc(NC(=O)c3ccco3)cc2)no1,93.2,70.3,x,93.5,-5.0,7.2
O=C1c2cccc3c(N4CCCCC4)ccc(c23)C(=O)N1c1ccccn1,x,x,2.6,x,1.0,15.6
CCOCC(=O)Nc1ccc(S(=O)(=O)NCCc2ccccc2)cc1,15.0*,110.1,7.8,104.3,0.0,8.5
COc1ccc2nc(NC(=O)c3cc(C)oc3C)sc2c1,84.0,83.2,x,88.2,x,x
COC(=O)c1ccc(-c2ccco2)n1Cc1nc(-c2ccc(OC)c(OC)c2)oc1C,35.6*,80.5,-2.0,88.6,-8.0,5.6
CCCc1cc(=O)oc2cc(OCC(=O)N3CCc4ccccc43)ccc12,88.9,56.5,x,92.7,-5.0,x
CC(C)Oc1cccc(-c2cc(C(=O)N3CCN(S(C)(=O)=O)CC3)c3ccccc3n2)c1,24.1*,88.7,-4.7,96.6,1.0,24.2
SMILES,H69AR inhibit,HUVEC inhibit,Jurkat tox 60K,Fibroblast inh,E coli WT exp,Ecoli tolC
COC(=O)c1sc2ccccc2c1-n1cccc1C(=O)C(=O)Nc1ccc(OC)cc1,x,x,x,x,-17.0,x
COc1ccc(/C(O)=C2\C(=O)C(=O)N(c3cc(C)on3)C2c2cccc(OC)c2OC)cc1C (configuration not stated),74.0,88.4,x,95.9,-5.0,-10.3
CCOC(=O)c1c(C)[nH]c(C)c1C(=O)COC(=O)c1ccc(Cl)c(S(N)(=O)=O)c1,81.0,97.2,x,100.0,5.0,x
Cc1cccnc1NC(=O)c1c(O)c2cccc3c2n(c1=O)CCC3,2.8*,75.2,-7.5,96.4,-3.0,69.8*
COc1ccc(-c2noc(CCC(=O)NCCCN3CCC(C)CC3)n2)cc1,96.9,99.5,x,100.0,0.0,-11.8
CC1CCc2sc3ncn4nc(C(=O)NCc5ccco5)nc4c3c2C1 (configuration not stated),67.3,89.5,-0.5,93.7,-4.0,-4.6
CCOC(=O)N1CCN(C(=O)c2ccc3c(c2)NC(=O)C(N2CCOCC2)S3)CC1 (configuration not stated),87.2,97.1,-4.7,94.1,-2.0,-9.5
CCOC(=O)c1nnc(-c2ccccc2)nc1Oc1ccc(Cl)cc1,x,x,x,x,-4.0,x
O=C(Nc1nnc(-c2cccs2)o1)c1cccc(Oc2ccccc2)c1,38.7*,61.4,9.6,87.5,29.0,97.0*
O=C(NNc1ccc([N+](=O)[O-])cc1)C12CC3CC(CC(C3)C1)C2,x,x,x,x,4.0,x
Cn1c(NCCO)nc2c(c1=O)C1(CCCCC1)Cc1ccccc1-2,92.9,81.2,-6.7,103.2,-10.0,37.3
CCOC(=O)CCS(=O)(=O)c1ccc(-c2ccc(S(=O)(=O)CCC(=O)OCC)cc2)cc1,x,x,x,x,2.0,x
O=C(CCSCCc1ccccn1)Nc1ccc(Br)cn1,99.2,92.6,x,102.5,19.0,x
Cc1cc(C)c2c(c1)-c1c(ssc1=S)C(C)(C)N2C(=O)CSc1nncn1C,13.0*,66.9,7.0,74.0,7.0,11.7
Cc1cc(N2CCC(N(C)C3CCCC3)CC2)nc2cc(O)ccc12,1.1*,75.7,2.1,66.1,6.0,-2.5
N#CCCn1cc(/C=N/O)c(-c2ccc(-c3ccccc3)cc2)n1,31.8*,56.1,43.0*,74.2,-10.0,-1.6
O=C(Oc1oc(-c2ccco2)nc1C=Nc1ccccc1)c1ccoc1,38.0*,72.1,x,86.7,3.0,11.9
CCOC(=O)N1CCC(n2c(SCC(=O)N3CCCC3)nc3ccccc3c2=O)CC1,x,x,x,x,-1.0,x
Cn1c(C(=O)Nc2ccc3c(c2)OCO3)cc2c(=O)n(C)c3ccccc3c21,30.6*,72.4,-3.1,56.5,3.0,-1.8
COc1ccc(OC)c(S(=O)(=O)Nc2ccc(O)c3ccccc23)c1,1.9*,2.3*,25.0,54.9,x,9.3
Cc1cc2c(cc1C)CSC(c1ccc3ccccc3c1O)SC2,38.2*,90.5,x,97.7,-6.0,x
CCc1ccc2c(c1)C1(NN=C(c3cccc4ccccc34)S1)C(=O)N2 (configuration not stated),18.9*,35.0,x,34.5*,x,x
COc1ccccc1-n1cc(C(=O)NCC(=O)N2CCN(c3ccccc3)CC2)c2ccccc2c1=O,92.7,107.4,-1.7,97.8,-8.0,5.1
CC(=O)CCS(=O)(=O)c1ccc(Oc2ccc(S(=O)(=O)CCC(C)=O)cc2)cc1,1.3*,94.3,x,10.8*,x,x
O=C(Nc1nc(-c2ccccc2)cs1)C1CCCN(S(=O)(=O)c2ccccc2)C1 (configuration not stated),65.3,99.8,38.9*,76.6,-14.0,39.2
COc1ccc2c(c1OC)C(=O)O[C@@H]2[C@H]1c2c(cc3c(c2OC)OCO3)CCN1C,30.0*,89.6,x,88.5,x,8.7
Cc1cccc(-c2cc3c(nn2)-c2ccccc2C3=O)c1,18.7*,59.0,x,84.2,-15.0,x
